Assay results: ChEMBL document CHEMBL1139917, “Synthesis of isoquinuclidine analogs of chloroquine: antimalarial and antileishmanial activity” (Bioorg Med Chem, 2007)
Values after ≈ are worked out from the molar mass of the structure shown.

Key:
Plasmodium falciparum [1] = assay: Antimalarial activity against chloroquine-sensitive Plasmodium falciparum D6; format: functional, organism-based
In short: (§1)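 P. falciparum D6 (Sierra Leone, chloroquine-sensitive) and W2 (Indochina, chloroquine-resistant) clones were kept in type A human RBCs and subcultured daily. The assay used infected-cell suspensions at 2% parasitemia and 2% hematocrit in 96-well microplates, run in duplicate across several concentrations. IC50 was taken from dose curves. Artemisinin and chloroquine served as drug controls, with DMSO as vehicle control.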

[2] = Selectivity index, ratio of IC50 for Vero cells to IC50 for chloroquine-sensitive Plasmodium falciparum D6; format: functional
In short: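 Ratio of Vero cell cytotoxicity (Neutral Red, run in parallel) to activity against P. falciparum D6 (Sierra Leone, chloroquine-sensitive). Parasite assay: D6 grown in type A human RBCs, subcultured daily; infected cells at 2% parasitemia, 2% hematocrit in 96-well plates; duplicate wells at several concentrations. IC50 from dose curves; DMSO vehicle control.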

Plasmodium falciparum [3] = assay: Antimalarial activity against chloroquine-resistant Plasmodium falciparum W2; format: functional, organism-based; in short: as §1
[4] = Selectivity index, ratio of IC50 for Vero cells to IC50 for chloroquine-resistant Plasmodium falciparum W2; format: functional
In short: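 Vero (monkey kidney fibroblast) cytotoxicity was run in parallel with the P. falciparum W2 assay using the Neutral Red assay, with IC50 taken from growth inhibition curves. The selectivity index is the Vero IC50 divided by the W2 IC50.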

Vero = assay: Cytotoxicity against Vero cells by neutral red assay; format: cell-based; details: chlorocebus sabaeus
In short: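 VERO (monkey kidney fibroblast) cells tested in parallel with the antiparasitic assays. Viability read by Neutral Red assay. IC50 computed from growth inhibition curve.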

Leishmania donovani = assay: Antileishmanial activity against Leishmania donovani promastigotes after 72 hrs by Alamar blue assay; format: functional, organism-based
In short: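 Leishmania donovani promastigote culture at 2 × 10⁶ cells/mL, 96-well format; compounds diluted in DMSO. Incubation 72 h at 26 °C. Growth read by Alamar blue adapted to fluorometric readout. Pentamidine and amphotericin B as standard agents. IC50 computed from growth inhibition curve.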

| SMILES | IC50 (Plasmodium falciparum [1]) [µg/mL] | Ratio IC50 [2] | IC50 (Plasmodium falciparum [3]) [µg/mL] | Ratio IC50 [4] | Activity (Vero) | IC50 (Leishmania donovani) [µg/mL] | IC90 (Leishmania donovani) [µg/mL] |
| --- | --- | --- | --- | --- | --- | --- | --- |
| CN(C)CC1CC2CCC1N(c1ccnc3cc(Cl)ccc13)C2 (stereo not drawn) | 0.012 (≈ 0.0364 µM) | >396.7 | 0.018 (≈ 0.0546 µM) | >264.4 | Non-toxic | 1.9 (≈ 5.76 µM) | 6 (≈ 18.2 µM) |
| NCC1CC2CCC1N(c1ccnc3cc(Cl)ccc13)C2 (stereo not drawn) | 0.13 (≈ 0.431 µM) | >36.6 | 0.18 (≈ 0.596 µM) | >26.4 | Non-toxic | 4.2 (≈ 13.9 µM) | 20 (≈ 66.3 µM) |
| CN1CC2CCC1C(CNc1ccnc3cc(Cl)ccc13)C2 (stereo not drawn) | 0.0038 (≈ 0.012 µM) | >1252.3 | 0.004 (≈ 0.0127 µM) | >1190 | Non-toxic | 3 (≈ 9.5 µM) | 6.5 (≈ 20.6 µM) |
| N#CC1CC2CCC1N(c1ccnc3cc(Cl)ccc13)C2 (stereo not drawn) | 0.35 (≈ 1.18 µM) | >13.6 | 0.17 (≈ 0.571 µM) | >28 | Non-toxic | 16 (≈ 53.7 µM) | 33 (≈ 111 µM) |
| CCNCC1CC2CCC1N(c1ccnc3cc(Cl)ccc13)C2 (stereo not drawn) | 0.28 (≈ 0.849 µM) | >17 | 0.11 (≈ 0.333 µM) | >43.2 | Non-toxic | 7.2 (≈ 21.8 µM) | 29 (≈ 87.9 µM) |
| CCN(CC)CC1CC2CCC1N(c1ccnc3cc(Cl)ccc13)C2 (stereo not drawn) | 0.31 (≈ 0.866 µM) | >15.4 | 0.2 (≈ 0.559 µM) | >23.8 | Non-toxic | 3.8 (≈ 10.6 µM) | 8 (≈ 22.4 µM) |
| C[C@@H]1[C@H](O)[C@@H](C)/C=C/C=C/C=C/C=C/C=C/C=C/C=C/[C@H](O[C@@H]2O[C@H](C)[C@@H](O)[C@H](N)[C@@H]2O)C[C@@H]2O[C@](O)(C[C@@H](O)C[C@@H](O)[C@H](O)CC[C@@H](O)C[C@@H](O)CC(=O)O[C@H]1C)C[C@H](O)[C@H]2C(=O)O [AMPHOTERICIN B] |  |  |  |  |  | 0.18 (≈ 0.195 µM) | 1.8 (≈ 1.95 µM) |
| C[C@@H]1CC[C@H]2[C@@H](C)C(=O)O[C@@H]3O[C@@]4(C)CC[C@@H]1[C@]32OO4 [ARTEMISININ] | 0.0036 (≈ 0.0128 µM) |  | 0.0018 (≈ 0.00638 µM) |  |  |  |  |
| N=C(N)c1ccc(OCCCCCOc2ccc(C(=N)N)cc2)cc1 [PENTAMIDINE] |  |  |  |  |  | 2.8 (≈ 8.22 µM) | 10 (≈ 29.4 µM) |
